Data set [1] addresses T1, S-adenosylmethionine decarboxylase proenzyme (Homo sapiens) (UniProt P17707).
T1 sequence (whole entry): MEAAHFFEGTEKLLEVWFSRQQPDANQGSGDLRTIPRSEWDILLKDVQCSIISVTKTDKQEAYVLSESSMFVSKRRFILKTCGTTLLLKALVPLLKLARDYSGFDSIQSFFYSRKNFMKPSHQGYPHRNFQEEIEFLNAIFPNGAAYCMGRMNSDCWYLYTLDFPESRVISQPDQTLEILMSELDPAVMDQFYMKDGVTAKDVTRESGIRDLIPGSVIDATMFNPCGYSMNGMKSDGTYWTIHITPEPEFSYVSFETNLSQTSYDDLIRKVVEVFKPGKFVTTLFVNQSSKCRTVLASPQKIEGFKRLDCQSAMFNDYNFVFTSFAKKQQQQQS

Data set [2] concerns the target ornithine decarboxylase (Rattus norvegicus) (UniProt P09057). In words: Time of half-inactivation of ornithine decarboxylase extrapolated to infinite inhibitor concentration was determined. The note with it: in vitro.
Data set [3] deals with T2, Ornithine decarboxylase (Rattus norvegicus, UniProt P09057).
T2 sequence (P09057 whole entry): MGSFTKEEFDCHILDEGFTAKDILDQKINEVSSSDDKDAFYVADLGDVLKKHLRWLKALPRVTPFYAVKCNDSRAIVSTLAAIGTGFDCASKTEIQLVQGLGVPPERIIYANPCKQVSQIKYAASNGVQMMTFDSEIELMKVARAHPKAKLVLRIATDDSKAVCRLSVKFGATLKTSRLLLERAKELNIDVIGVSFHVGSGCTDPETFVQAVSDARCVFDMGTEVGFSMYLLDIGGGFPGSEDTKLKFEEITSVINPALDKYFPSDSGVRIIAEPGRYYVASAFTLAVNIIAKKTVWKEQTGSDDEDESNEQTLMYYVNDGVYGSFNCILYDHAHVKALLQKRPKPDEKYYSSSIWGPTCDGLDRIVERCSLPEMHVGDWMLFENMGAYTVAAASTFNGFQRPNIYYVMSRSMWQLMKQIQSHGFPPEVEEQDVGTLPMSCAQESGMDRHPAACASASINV
In words: In vitro inhibition against ornithine decarboxylase. A digest of the protocol:
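Time-dependent inactivation of partially purified rat liver ODC (thioacetamide-induced, acid treatment at pH 4.6). Enzyme incubated at 37 °C in 30 mM phosphate pH 7.1, 5 mM DTT and 0.1 mM pyridoxal phosphate with varied inhibitor concentrations. Aliquots were assayed at intervals. Half-inactivation times were plotted against 1/[I] (Kitz–Wilson, least-squares fit) to give apparent K_I and τ1/2.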

The nature of data set [4]: In vitro inhibition against rat aorta semicarbazide-sensitive amine oxidase. The data set is classed as tissue-based.

Consider `NCCCCN`, for which the Ka in data set [1] was 16 µM. As for `NCCCC(N)(CF)C(=O)O` (stereo unspecified), the half-inactivation time in data set [2] was 2.6 min. The compound also yielded a Ki in data set [3] of 2700 nM. As to `C#C[C@@H](N)CC[C@H](C)N`, in data set [2], the half-inactivation time was 1.7 min. This compound also gave a Ki in data set [3] of 3000 nM.

As for `C#CC(N)CC(F)(F)CN` (stereo unspecified), in data set [4], the Ki was 100 nM.

These data come from ChEMBL document CHEMBL1124320, “2,2-Difluoro-5-hexyne-1,4-diamine: a potent enzyme-activated inhibitor of ornithine decarboxylase” (J Med Chem, 1989).
